The values below come from PubChem BioAssay.

Structures are written as SMILES. Activity calls are given as the source filed them.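 How the source made its calls, unless noted: active means GFP response above 150% of the DMSO level; inconclusive means fewer than 70 events counted for a yeast strain; inactive means the rest.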

The nature of test [1]: hit retest on RPL19A-GFP reporter strain – cell-based, S. cerevisiae, flow cytometry, cherry picks, mother/daughter gates, confirmation (AID 2270;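 active means GFP response below 50% of the DMSO control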). The following applies: 3 h, at 10 µM, stronger effect = lower value, 100 = same GFP as DMSO wells.
Test [2] can be described thus: yeast TOR pathway reporter LAP4-GFP change – cell-based, cherry picks, flow cytometry, mother/daughter gates, confirmation (AID 2271;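 active means GFP response above 150% of the DMSO control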;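 further: ratio of sample to DMSO plate mean so 100% equals DMSO level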). The settings on record: S. cerevisiae LAP4-GFP strain, 3 h, at 10 µM, stronger effect = higher value, 100 means same as DMSO control. The method in brief:
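System: GFP-fusion yeast strain | Input: Yeast cells seeded at OD600 of 0.2 | Technique: HT flow cytometry, GFP fluorescence channel | Read-out: % GFP response vs DMSO | Dosing: Single test-compound dose, 10 µM final | Controls: Positive rapamycin (400 ng/mL), negative DMSO | Times: 3 h treatment at 30 °C with rotation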
On the technique in general: A flow cytometer gives signals particle by particle.

Test [3] in a line: TOR pathway reporter MEP2-GFP, retest of hits – S. cerevisiae, flow cytometry GFP, cherry picks, confirmation (AID 2272;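 active means GFP response above 150% of the DMSO control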;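 further: ratio of well signal to plate DMSO mean so 100% equals DMSO level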). The following applies: S. cerevisiae MEP2-GFP strain, 3 h, at 10 µM, stronger effect = higher value.
The nature of test [4]: yeast AGP1-GFP fluorescence change, single-dose – cell-based, flow cytometry, S. cerevisiae, cherry picks, confirmation (AID 2273).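 Further: median GFP channel fluorescence over the whole cell population gate.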 The settings on record: S. cerevisiae AGP1-GFP strain, 3 h, at 10 µM.
The nature of test [5]: TOR pathway CIT2 reporter hit retest – S. cerevisiae, GFP fusion, cherry picks, mother/daughter gates, confirmation (AID 2274). The settings on record: S. cerevisiae CIT2-GFP strain, flow cytometry, 3 h, at 10 µM, stronger effect = higher value.
[6] abbreviates: measured here: daughter cell gate.
The mark [7] stands for this setting: measured here: mother cell gate.
The mark [8] stands for this setting: measured here: daughter cell gate response.
The mark [9] stands for this setting: measured here: mother cell gate response.

For `CC(C)Oc1ccc(C(=O)/C=C2/C(=O)Nc3ccccc32)cc1`, the GFP response vs DMSO in test [1] is 88.2% (inactive); in test [1] (setting [6]), 83.8%; in test [1] (setting [7]) it was 80.3%; in test [3], 111% (inactive). For the same molecule, the GFP response relative to DMSO in test [2] was 161% (active); in test [2] (setting [8]) it was 119%; in test [2] (setting [9]), 161%. In addition, the GFP response, % of DMSO in test [4] is 123% (inactive); in test [5], 110% (inactive); in test [5] (setting [6]), 93.2%; in test [5] (setting [7]), 98.7%.

Regarding `Cc1ccc(C2=NN(S(C)(=O)=O)C(c3ccc4nccnc4c3)C2)cc1` (stereo unspecified), the GFP response vs DMSO is 98.6% (inactive) in test [1], 99.4% in test [1] (setting [6]), 97.6% in test [1] (setting [7]) and 100% (inactive) in test [3]. For the same molecule, the GFP response relative to DMSO in test [2] is 101% (inactive); in test [2] (setting [8]) it was 101%; in test [2] (setting [9]) it was 99.3%. The GFP response, % of DMSO in test [4] is 96.8% (inactive); in test [5], 101% (inactive); in test [5] (setting [6]), 103%; in test [5] (setting [7]), 99.7%.

With `CCOC(=O)c1cc(S(=O)(=O)N2CCN(C(=O)OCC)CC2)cn1C`, the GFP response vs DMSO is 101% (inactive) in test [1], 99% in test [1] (setting [6]), 101% in test [1] (setting [7]) and 107% (inactive) in test [3]. Besides, the values for the GFP response relative to DMSO in test [2], in test [2] (setting [8]) and in test [2] (setting [9]) were 105% (inactive), 100% and 107%, respectively. Moreover, the GFP response, % of DMSO was 95.7% (inactive) in test [4], 100% (inactive) in test [5], 99.7% in test [5] (setting [6]) and 102% in test [5] (setting [7]).

Consider `COc1ccccc1OCCCc1c(C)n[nH]c1C`, for which the GFP response vs DMSO is 119% (inactive) in test [1], 89.8% in test [1] (setting [6]), 115% in test [1] (setting [7]) and 130% (inactive) in test [3]. In addition, the values for the GFP response relative to DMSO in test [2], in test [2] (setting [8]) and in test [2] (setting [9]) were 207% (active), 104% and 205%, respectively. In addition, the GFP response, % of DMSO in test [4] is 76.6% (inactive); in test [5], 114% (inactive); in test [5] (setting [6]) it was 101%; in test [5] (setting [7]), 101%.

Turning to `CN(CCCS(=O)(=O)[O-])c1ccc(/C=C/c2ccc3ccccc3[n+]2C)cc1`, the GFP response vs DMSO in test [1] was 101% (inactive); in test [1] (setting [6]), 100%; in test [1] (setting [7]), 101%; in test [3], 111% (inactive). The GFP response relative to DMSO in test [2] is 102% (inactive); in test [2] (setting [8]), 102%; in test [2] (setting [9]), 104%. Further, the GFP response, % of DMSO in test [4] was 99.6% (inactive); in test [5], 106% (inactive); in test [5] (setting [6]), 106%; in test [5] (setting [7]) it was 106%.

As for `COc1ccc(-c2nc(NC(=O)c3cc(C(C)(C)C)nn3C)sc2C)cc1`, the GFP response vs DMSO was 98.7% (inactive) in test [1], 100% in test [1] (setting [6]), 99% in test [1] (setting [7]) and 103% (inactive) in test [3]. Further, the GFP response relative to DMSO was 98.9% (inactive) in test [2], 101% in test [2] (setting [8]) and 99.5% in test [2] (setting [9]). Moreover, the GFP response, % of DMSO in test [4] is 100% (inactive); in test [5] it was 104% (inactive); in test [5] (setting [6]) it was 103%; in test [5] (setting [7]) it was 104%.

As for `Cc1ccc(-c2nc(NC(=O)c3nn(C)cc3[N+](=O)[O-])sc2C)cc1`, the GFP response vs DMSO is 100% (inactive) in test [1], 97.3% in test [1] (setting [6]), 101% in test [1] (setting [7]) and 102% (inactive) in test [3]. In addition, the GFP response relative to DMSO in test [2] was 98.7% (inactive); in test [2] (setting [8]) it was 97.2%; in test [2] (setting [9]), 101%. For the same molecule, the GFP response, % of DMSO in test [4] is 101% (inactive); in test [5], 96.5% (inactive); in test [5] (setting [6]) it was 91.5%; in test [5] (setting [7]) it was 97.7%.

For the molecule `C=CCn1c(C)c(/C=C/c2cc[n+](C)cc2)c2ccccc21`, the GFP response vs DMSO in test [1] was 99.6% (inactive); in test [1] (setting [6]) it was 99.8%; in test [1] (setting [7]) it was 98.1%; in test [3] it was 147% (inactive). The figures for the GFP response relative to DMSO in test [2], in test [2] (setting [8]) and in test [2] (setting [9]) were 133% (inactive), 136% and 129%, respectively. In addition, the GFP response, % of DMSO in test [4] was 101% (inactive); in test [5], 141% (inactive); in test [5] (setting [6]) it was 142%; in test [5] (setting [7]) it was 139%.

`Cc1cc(C=C2C(=O)c3ccccc3C2=O)c(C)n1-c1cccc(C(=O)O)c1`: the GFP response vs DMSO in test [1] is 100% (inactive); in test [1] (setting [6]) it was 101%; in test [1] (setting [7]), 101%; in test [3], 101% (inactive). Further, the GFP response relative to DMSO in test [2] was 96.1% (inactive); in test [2] (setting [8]) it was 98.2%; in test [2] (setting [9]), 95.1%. Moreover, the GFP response, % of DMSO in test [4] was 100% (inactive); in test [5], 112% (inactive); in test [5] (setting [6]) it was 110%; in test [5] (setting [7]), 113%.

On to `O=C(c1cccc(COCC(F)(F)C(F)F)c1)N1CCN(c2ccccc2)CC1`, for which the GFP response vs DMSO is 101% (inactive) in test [1], 101% in test [1] (setting [6]), 102% in test [1] (setting [7]) and 104% (inactive) in test [3]. Moreover, the GFP response relative to DMSO in test [2] was 100% (inactive); in test [2] (setting [8]) it was 97.9%; in test [2] (setting [9]), 97.5%. The GFP response, % of DMSO is 102% (inactive) in test [4], 97.8% (inactive) in test [5], 96.4% in test [5] (setting [6]) and 98% in test [5] (setting [7]).

Consider `CC(=O)Oc1oc(-c2ccccc2)nc1C=Nc1ccc(N(C)C)cc1`, for which the GFP response vs DMSO in test [1] is 100% (inactive); in test [1] (setting [6]), 100%; in test [1] (setting [7]) it was 99.2%; in test [3], 95.7% (inactive). Also, the GFP response relative to DMSO is 95% (inactive) in test [2], 91% in test [2] (setting [8]) and 98.3% in test [2] (setting [9]). Also, the GFP response, % of DMSO in test [4] is 97% (inactive); in test [5], 92.6% (inactive); in test [5] (setting [6]), 91.5%; in test [5] (setting [7]) it was 92.3%.

For `Cc1cc(NC(=O)c2cncc(Br)c2)ccc1NC(=O)c1cc2ccccc2o1`, the GFP response vs DMSO in test [1] was 102% (inactive); in test [1] (setting [6]), 100%; in test [1] (setting [7]), 104%; in test [3], 109% (inactive). The figures for the GFP response relative to DMSO in test [2], in test [2] (setting [8]) and in test [2] (setting [9]) were 90.2% (inactive), 87.9% and 95.2%, respectively. Moreover, the GFP response, % of DMSO is 95% (inactive) in test [4], 99.1% (inactive) in test [5], 98.1% in test [5] (setting [6]) and 97.7% in test [5] (setting [7]).

As for `Cn1c(=O)[nH]c(=O)c2c1nc(N1CCCCC1)n2CCOc1ccccc1`, the GFP response vs DMSO in test [1] is 99% (inactive); in test [1] (setting [6]), 99.5%; in test [1] (setting [7]), 100%; in test [3], 102% (inactive). For the same molecule, the GFP response relative to DMSO is 98.7% (inactive) in test [2], 100% in test [2] (setting [8]) and 102% in test [2] (setting [9]). The GFP response, % of DMSO was 104% (inactive) in test [4], 103% (inactive) in test [5], 101% in test [5] (setting [6]) and 103% in test [5] (setting [7]).

Regarding `Cc1nn2c(NCCCN3CCOCC3)c3c(nc2c1-c1ccccc1)CCC3`, the GFP response vs DMSO in test [1] is 101% (inactive); in test [1] (setting [6]) it was 102%; in test [1] (setting [7]) it was 101%; in test [3], 99% (inactive). Also, the GFP response relative to DMSO in test [2] was 98.2% (inactive); in test [2] (setting [8]) it was 97.5%; in test [2] (setting [9]), 98.4%. In addition, the GFP response, % of DMSO in test [4] is 103% (inactive); in test [5] it was 100% (inactive); in test [5] (setting [6]), 101%; in test [5] (setting [7]), 101%.

On to `O=C(CS(=O)c1ccccc1[N+](=O)[O-])Oc1ccc(Br)cc1` (stereo unspecified), for which the GFP response vs DMSO in test [1] is 101% (inactive); in test [1] (setting [6]), 105%; in test [1] (setting [7]), 96.5%; in test [3] it was 101% (inactive). Also, the GFP response relative to DMSO in test [2] was 168% (active); in test [2] (setting [8]), 167%; in test [2] (setting [9]), 164%. Also, the GFP response, % of DMSO was 107% (inactive) in test [4], 98.6% (inactive) in test [5], 105% in test [5] (setting [6]) and 91.5% in test [5] (setting [7]).

As to `Cc1ccc(-n2nc(C)c3c(C)c(CCC(=O)O)c(C)nc32)cc1`, the GFP response vs DMSO in test [1] was 102% (inactive); in test [1] (setting [6]), 100%; in test [1] (setting [7]), 103%; in test [3], 96.8% (inactive). Further, the GFP response relative to DMSO is 101% (inactive) in test [2], 101% in test [2] (setting [8]) and 100% in test [2] (setting [9]). Moreover, the GFP response, % of DMSO was 100% (inactive) in test [4], 102% (inactive) in test [5], 101% in test [5] (setting [6]) and 102% in test [5] (setting [7]).
